Data from PMC11809490 (RSC Advances, 2025).
Values after ≈ are worked out from the molar mass of the structure shown. “Also recorded” adds a separate entry of the source. Read-outs that look alike come from different tables or passages of the source.

Legend:
[1] = tested on: C4-2; test: MTT assay, cytotoxicity; assay type: cell-based, human
[2] = tested on: tubulin in C4-2 cells; test: Tubulin immunofluorescence; assay type: cell-based, human; details: 10 μM and 20 μM, 48 h
How it was run: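 Fixed and permeabilized with ice-cold methanol. Blocked 1 h in 2% BSA/1% Triton X-100 in PBS. Tubulin antibody overnight at 4 °C, then FITC goat anti-mouse secondary 3 h in the dark. Imaged in FITC and DAPI channels.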

[3] = tested on: 22Rv1; test: MTT assay, cytotoxicity; assay type: cell-based, human; details: Homo sapiens, 22Rv1, 48 h, read-out: IC50 22Rv1
How it was run: (§1)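 Cells in medium with 10% FBS, streptomycin and penicillin; 5000 cells per well. After 12 h, test compounds added at 0.1–40 μM, with 0.1% DMSO as vehicle, for 48 h. Then serum-free medium and MTT (5 mg mL−1) at 4:1 for 4 h at 37 °C. Formazan dissolved in DMSO, absorbance at 570 nm, normalized to DMSO control. IC50 from sigmoidal variable-slope nonlinear regression.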

[4] = tested on: PC3; test: MTT assay, cytotoxicity; assay type: cell-based, human; details: Homo sapiens, PC-3, 48 h, read-out: IC50 PC3
How it was run: as §1

[5] = tested on: HEK293; test: MTT assay, cytotoxicity to normal cells; assay type: cell-based, human
How it was run: as §1

[6] = tested on: C4-2 cells; test: Clonogenic assay; assay type: cell-based, human; details: 10 μM or 20 μM, 10 days
How it was run: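 1000 C4-2 cells plated per well and exposed to test compound at 10 or 20 μM. […] Incubated 10–12 days, washed with PBS and fixed in cold methanol:acetic acid (3:1) for 5–10 min. Colonies photographed for number and size. Run in duplicate.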

[7] = tested on: p-53 and c-jun; test: Level of p-53 and c-jun; assay type: cell-based
[8] = tested on: C4-2 cells; test: JC-1 staining, mitochondrial depolarization; assay type: cell-based, human; details: 10 μM or 20 μM, 48 h
How it was run: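 C4-2 cells (0.25 × 10^5) on 12 mm coverslips, seeded 12 h, then exposed to DMSO or test compound (10 or 20 μM) for 48 h. After PBS wash, incubated with JC-1 (2 μM) in PBS for 20 min. Imaged in FITC and TRITC channels: orange aggregates mark polarized mitochondria, green marks depolarized.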

[9] = tested on: prostate, breast, epithelial cancer cells; test: MTT assay, all tested cancer cell lines together; assay type: cell-based, human
How it was run: as §1

[10] = tested on: C4-2 cells; test: Intracellular ROS levels, H2DCFDA staining; assay type: cell-based, human; details: 10 μM and 20 μM, 48 h
How it was run: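 C4-2 cells on coverslips got DMSO, test compound or H2O2 (10 μM) for 48 h. The figure legend gives test compound at 10 and 20 μM. Cells washed with PBS and loaded with H2DCFDA (2 μM final) in PBS, 40 min at 37 °C. Green signal imaged in FITC channel and expressed relative to DMSO. Three independent replicates; Student's t-test.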

[11] = tested on: C4-2 cells; test: Acridine orange/ethidium bromide assay; assay type: cell-based, human; details: 10 and 20 μM, 48 h
How it was run: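 C4-2 cells (0.25 × 10^5) seeded on 12 mm coverslips for 12 h, then given DMSO or test compound (10 and 20 μM) for 48 h. After PBS wash, stained with AO (100 μg mL−1) plus EB (100 μg mL−1) in PBS for 20 min. Washed and imaged by fluorescence microscopy: FITC channel for green (AO, all cells), TRITC for red (EB, dead cells).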

[12] = tested on: MCF7; test: MTT assay, cytotoxicity; assay type: cell-based, human; details: Homo sapiens, MCF7, 48 h, read-out: IC50 MCF7
How it was run: as §1

[13] = tested on: MDA-MB-231; details: cited from earlier work
[14] = tested on: P388; details: cited from earlier work
[15] = tested on: A-549; details: cited from earlier work
[16] = tested on: HCT-8; details: cited from earlier work

Compound	IC50 ([1]; Homo sapiens, C4-2, 48 h, read-out: IC50 C4-2, MTT, 48 h treatment, 0.1-40 μM) [nM]	IC50 ([1]; read-out: IC50 C4-2, MTT, 48 h treatment, 0.1-40 μM) [nM]	tubulin assembly (β-tubulin antibody staining) [2]	IC50 [3] [nM]	IC50 [4] [µM]	cytotoxicity to normal HEK293 cells, in words [5]	IC50 ([5]; Homo sapiens, HEK293, 48 h, read-out: IC50 HEK293) [µM]	number and size of colonies [6]	level of p-53 and c-jun [7]	mitochondrial depolarization (JC-1) [8]	cytotoxicity against the tested cancer cells, in words (SAR) [9]	ROS levels (DCFDA) [10]	cell death / apoptosis by AO-EB staining [11]	IC50 [12] [nM]	IC50 MDA-MB-231 [13] [µg/mL]	IC50 P388 [14] [µg/mL]	IC50 A-549 [15] [µg/mL]	IC50 HCT-8 [16] [µg/mL]
CCCOc1ccc2[nH]cc(C(=O)C(C#N)=Cc3cn(CC)c4ccccc34)c2c1 [21j, 3-(1-Ethyl-1H-indol-3-yl)-2-(5-propoxy-1H-indole-3-carbonyl)acrylonitrile]	900	980	significant loss of tubulin assembly; also recorded: increases tubulin depolymerization	2900	5.6	no notable impact	> 40	significantly inhibited the number and size of colonies; also recorded: inhibits colony formation	upregulate the level of p-53 and c-jun	induced significant mitochondrial depolarization; also recorded: induces mitochondrial depolarization	significantly enhanced cytotoxicity; also recorded: most effective compound across all cancer cell lines tested	robust increase in ROS levels; also recorded: raises the levels of ROS	robust cell death; also recorded: induced substantial apoptosis	1200				
CN1C[C@@H](c2c[nH]c3cc(Br)ccc23)N(C)C[C@@H]1c1c[nH]c2cc(Br)ccc12 [Dragmacidin B]															1 to 10	15 (≈ 29.9 µM)	1 to 10	1 to 10
